Reference: ChEMBL document CHEMBL3244300, “Pyrimidinylpropenamides as antitumor agents. Analogues of the antibiotic sparsomycin” (1977)
In brackets after ≈: the same amount, converted by molar mass. Activity calls are given as the source filed them. No cut-off for these calls is given here.

Experiments:
Type in all cases: functional
[1] = tested on: P388; test: Antitumor activity against mouse P388 cells allografted in mouse assessed as increase in life span at 400 mg/kg, ip qd administered on day 1 to day 9 relative to control; details: route intraperitoneal
In short: (§1)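 NCI Division of Cancer Treatment standard P-388 lymphocytic leukaemia protocol in mice. Drug given intraperitoneally once daily on days 1–9, with dose in mg/kg. The vehicle was water, saline or propylene glycol depending on the compound. T/C = (mean or median survival of treated ÷ control survival) × 100.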

[2] = tested on: KB; test: Cytotoxicity against human KB cells assessed as growth inhibition; details: for EC50: Homo sapiens, KB, read-out: ED50 (the source's name)
In short: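 KB cell culture run under standard National Cancer Institute Division of Cancer Treatment protocols. Compounds were dissolved in water or propylene glycol as vehicle, depending on the compound. ED50 is the dose that inhibits growth to 50% of control growth, in μg/ml.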

[3] = tested on: P388; test: Antitumor activity against mouse P388 cells allografted in mouse assessed as increase in life span at 0.3 mg/kg, ip qd administered on day 1 to day 9 relative to control; details: route intraperitoneal; in short: as §1
[4] = tested on: P388; test: Antitumor activity against mouse P388 cells allografted in mouse assessed as increase in life span at 6.25 mg/kg, ip qd administered on day 1 to day 9 relative to control; details: route intraperitoneal; in short: as §1
[5] = tested on: P388; test: Antitumor activity against mouse P388 cells allografted in mouse assessed as increase in life span at 38.4 mg/kg, ip qd administered on day 1 to day 9 relative to control; details: route intraperitoneal; in short: as §1
[6] = tested on: P388; test: Antitumor activity against mouse P388 cells allografted in mouse assessed as increase in life span at 5 mg/kg, ip qd administered on day 1 to day 9 relative to control; details: route intraperitoneal; in short: as §1
[7] = tested on: P388; test: Antitumor activity against mouse P388 cells allografted in mouse assessed as increase in life span at 100 mg/kg, ip qd administered on day 1 to day 9 relative to control; details: route intraperitoneal; in short: as §1
[8] = tested on: P388; test: Antitumor activity against mouse P388 cells allografted in mouse assessed as increase in life span at 256 mg/kg, ip qd administered on day 1 to day 9 relative to control; details: route intraperitoneal; in short: as §1
[9] = tested on: P388; test: Antitumor activity against mouse P388 cells allografted in mouse assessed as increase in life span at 40 mg/kg, ip qd administered on day 1 to day 9 relative to control; details: route intraperitoneal; in short: as §1

How did the T/C [1] turn out when `Cc1[nH]c(=O)[nH]c(=O)c1/C=C/C(=O)NC(CO)CSC(C)C` (stereo not given) was run?
Its T/C is 89%.

And the EC50 [2]?
The EC50 was greater than 100 µg/mL.

Which results are given for `CSC[S+]([O-])C[C@H](CO)NC(=O)/C=C/c1c(C)[nH]c(=O)[nH]c1=O` (stereo not given in full)?
T/C [3]: 156%; EC50 [2]: 0.08 µg/mL (≈ 0.221 µM)

`CCCCCCCCCC[S+]([O-])CC(CO)NC(=O)/C=C/c1c(C)nc(O)nc1O` (racemic) was tested. Which T/C [4] did it give?
Its T/C is 153%.

Which T/C [5] does the source give for `CSCSCC(CO)NC(=O)/C=C/c1c(C)nc(O)nc1O` (racemic) [listing 1 of 2 here] here?
Its T/C is 92%.

Which EC50 [2] does the source give for `CCCC[S+]([O-])CC(CO)NC(=O)/C=C/c1c(C)[nH]c(=O)[nH]c1=O` (racemic) here?
The EC50 was 1.2 µg/mL (≈ 3.36 µM).

And the T/C [6]?
The T/C was 161%.

`CCCCCCCCCCSCC(CO)NC(=O)/C=C/c1c(C)[nH]c(=O)[nH]c1=O` (racemic) was tested. Which T/C [7] did it give?
The T/C was 155%.

Which T/C ([1]; 400 mg/kg) does the source give for `CSCC(CO)NC(=O)/C=C/c1c(C)[nH]c(=O)[nH]c1=O` (racemic) here?
Its T/C is 88%.

With `Cc1[nH]c(=O)[nH]c(=O)c1/C=C/C(=O)NC(CO)C[S+](C)[O-].O` (racemic) as the compound, how does the T/C [8] read?
Its T/C is 137%.

And the ED50 [2]?
The ED50 was 1.5 µg/mL.

For `Cc1[nH]c(=O)[nH]c(=O)c1/C=C/C(=O)NC(CO)C[S+]([O-])C[S+](C)[O-].O` (racemic), which EC50 [2] is on record?
Its EC50 is 2.4 µg/mL.

What about the T/C [6] of the same compound?
The T/C was 137%.

With `CSCSCC(CO)NC(=O)/C=C/c1c(C)nc(O)nc1O` (racemic) [listing 2 of 2 here] as the compound, how does the ED50 [2] read?
Its ED50 is “inactive”.

What does the source list for `CSCSCC(CO)NC(=O)/C=C/c1c(C)nc(O)nc1O` (single isomer, unassigned; (+))?
T/C ([1]; 400 mg/kg): 14%; ED50 [2]: 13 µg/mL (≈ 37.6 µM)

`CSCSCC(CO)NC(=O)/C=C/c1c(C)nc(O)nc1O` (single isomer, unassigned; (-)) was tested. Which T/C ([1]; 400 mg/kg) did it give?
The T/C was 86%.

And the ED50 [2]?
Its ED50 is greater than 100 µg/mL.

Which T/C ([1]; 400 mg/kg) does the source give for `CSCC(CO)NC(=O)/C=C/c1c(C)[nH]c(=O)[nH]c1=O` (single isomer, unassigned; (-)) here?
Its T/C is 69%.

And the EC50 [2]?
Its EC50 is greater than 100 µg/mL.

How did the T/C [1] turn out when `Cc1[nH]c(=O)[nH]c(=O)c1/C=C/C(=O)NC(CO)CSCc1ccccc1` (single isomer, unassigned; (-)) was run?
The T/C was 95%.

And the EC50 [2]?
Its EC50 is greater than 100 µg/mL.

With `CCCCSCC(CO)NC(=O)/C=C/c1c(C)[nH]c(=O)[nH]c1=O` (single isomer, unassigned; (-)) as the compound, how does the EC50 [2] read?
The EC50 was 27 µg/mL (≈ 79.1 µM).

Which results are given for `Cc1[nH]c(=O)[nH]c(=O)c1/C=C/C(=O)NC(CO)C[S+]([O-])Cc1ccccc1.O` (single isomer, unassigned; (-))?
T/C [1]: 93%; EC50 [2]: 88 µg/mL

Which results are given for `Cc1[nH]c(=O)[nH]c(=O)c1/C=C/C(=O)NC(CO)C[S+]([O-])C(C)C.O` (single isomer, unassigned; (-))?
T/C [1]: 113%; EC50 [2]: > 100 µg/mL

Which results are given for `Cc1[nH]c(=O)[nH]c(=O)c1/C=C/C(=O)NC(CO)C[S+](C)[O-].O` (stereo in doubt; 10c)?
T/C [9]: 100%; ED50 [2]: >100 µg/mL
